A selection: hits, their analogues and other compounds. The true share with any hit is near 5.5%.
Yeast life ext – compounds extending yeast replicative lifespan, primary screen, S. cerevisiae, OD615; S. cerevisiae growth with nicotinamide; deaD strain in restrictive glucose medium; hit rate 0.68% among 130,000; inhibition of the nicotinamide effect, % at 10 µM;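 active = inhibition above a set limit, placed 3 SD over the median of all compounds, cut at about 26% in these data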;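 note: 0% = nicotinamide-treated wells and 100% = cells grown without nicotinamide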
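Material: Modified budding yeast, DeaD strain | Medium: Restrictive glucose medium | Probe or stimulus: 1.5 mM nicotinamide | Dosing: Single dose 10 µM compound, 0.25% DMSO | Times: 48 h at 30 °C | Technique: OD615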
WT yeast gro inh – growth inhibition of WT strain, primary screen, mitochondrial fusion inhibitor project, WT and mutant strains, chemical genetic; mitochondrial fusion phenotypic screen; inhibition, % at 10 µM; hit rate 2.1% among 190,000; AID 1362, 2008; in the data active = inhibition above about 58%; tested in S. cerevisiae
KCC2 mod – KCC2 cotransporter modulators, thallium flux, primary screen, cell-based, HEK293 KCC2, FluoZin-2 fluorescence, MLSMR; Solute carrier family 12 member 5 (Homo sapiens), Q9H2X9; KCC2 cells, thallium flux FluoZin-2 fluorescence; B-score of Tl+ flux slope (higher = more flux/activation; lower = inhibition) at 10 µM; hit rate 2.2% among 190,000;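 active = thallium flux slope and its plate-corrected score both differing from the plate sample mean at a set confidence after two filtering rounds, in either direction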;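 note: slope of fluorescence scaled to starting intensity during 10 to 20 s after thallium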
RAM network inh – inhibitors of the yeast RAM network, primary screen, dse1pr::URA3 reporter, 5-FOA selection | AID 868, 2007 | inhibition, % at 50 µM | S. cerevisiae dse1pr::URA3 reporter, 5-FOA growth OD615, 2 d; analog-sensitive cbk1-as2 kinase mutant strain | hit rate 1.8% among 190,000;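 active = inhibition above a set limit, 3 SD over mean compound inhibition, cut at about 8.4% in these data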;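 note: 0% = DMSO-only wells with no growth and 100% = 10 µM 1-NA-PP1 full growth; inhibition rescues growth on 5-FOA so higher OD means more RAM inhibition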
Yeast growth inh – growth inhibitors of yeast BB579 in restrictive medium, primary screen, yeast lifespan-shortening project, S. cerevisiae; OD615, 48 h; inhibition, % at 10 µM; hit rate 0.51% among 140,000;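 active = inhibition above a set limit, 3 SD over the mean compound inhibition, cut at about 44% in these data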
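Detection: OD615 turbidity measurement; Material: Saccharomyces cerevisiae DeaD strain BB579, replicative lifespan model yeast; Timing: 48 h exposure, 30 °C; Doses: single 10 µM dose; Medium: CSMM-D restrictive synthetic medium containing dextrose (glucose); Controls: amphotericin B at 10 µg/mL as positive control.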
Active calls of the source: *; nt = no result given.

SMILES	Yeast life ext	WT yeast gro inh	KCC2 mod	RAM network inh	Yeast growth inh
Clc1ccc(Cl)c(OCc2cc(-c3ccccc3Cl)on2)c1	1	nt	-0.006	3	-22
Cc1ccccc1Nc1nc(N)nc(CSc2nc3ccccc3s2)n1	-5	47	-1.5	2	-20
CCNC(=O)NC(=O)CN(C)c1ccccc1	nt	-25	0.21	0	nt
O=C(c1ccc(NC(=S)Nc2ccc(Cl)c(Cl)c2)cc1)N1CCCC1	-2	80*	0.25	1	19
O=C(O)c1ccccc1C(=O)c1ccc2c(c1)N(Cc1ccc(Cl)c(Cl)c1)C(=O)CO2	nt	63*	-1.8	6	nt
Cc1cccc(OCCCC(=O)Nc2ccc(N3CCCCC3)cc2)c1C	2	61*	nt	5	-26
CC1CC(N(C(=O)c2ccc(Cl)cc2)c2ccccc2)c2ccccc2N1C(=O)c1ccco1 (configuration not stated)	2	84*	-0.35	5	-67
Oc1c(N=NC(=S)Nc2ccccc2F)c2ccccc2n1Cc1ccc(Cl)cc1	nt	-17	2.3	4	nt
Cc1ccc(CNC(=O)c2ccccc2NC(=O)CSc2nnnn2C)cc1	-2	-31	0.37	3	-38
CCN(CC(=O)NC1CCS(=O)(=O)C1)S(=O)(=O)c1ccc(C)c(C)c1 (configuration not stated)	-3	0	-0.19	1	-41
CCOC(=O)c1c(CN2CCN(Cc3ccccc3)CC2)n(C)c2cc(Br)c(OC)cc12	-7	95*	-0.0049	0	-14
COC(=O)CSc1nnc(CNC(=O)Cc2ccccc2)n1-c1ccccc1OC	-5	-17	nt	0	1
O=C(COC(=O)c1ccc(CNS(=O)(=O)c2ccc(F)c(Cl)c2)cc1)NCC1CCCCC1	5	0	0.67	9.0*	-40
COC(=O)/C=C1\OC(c2ccccc2)=CC1=O	38*	-5	-0.31	-1	-15
Cc1cc(C)c(S(=O)(=O)Nc2ccccc2-c2ccccc2)c(C)c1	20	-9	-0.0076	-1	25
CCOc1ccccc1-c1nc(C(N)=O)c2[nH]c(=O)n(-c3ccccc3)c2n1	-5	-4	nt	9.7*	-26
O=C1Nc2ccc(F)cc2C12Nc1ccccc1-c1nnc(SCc3ccccc3Cl)nc1O2 (configuration not stated)	-12	69*	nt	5	-27
Cc1ccc([N+](=O)[O-])cc1NC(=S)NC(=O)C(C)(C)C	-12	9	-0.047	-1	-1
Cc1cc(OCC(=O)N2CCOCC2)ccc1[N+](=O)[O-]	nt	nt	-0.27	nt	nt
CCOC(=O)c1c(CN2CCC(C)CC2)n(C)c2cc(Br)c(OC)cc12	nt	nt	2.6	nt	nt
COc1cc(OC)cc(C(=O)NC(=S)NCc2ccco2)c1	-7	7	nt	9.5*	-52
c1ccc(SSc2ccccc2)cc1	28*	30	0.8	1	3
NC(=O)N=Nc1c2[nH]c3ccccc3nc-2c2ccccc12	nt	nt	-0.0061	nt	nt
CCOC(=O)c1sc2nc(CSc3ccccc3)nc(NCCN(C)C)c2c1C	nt	26	-0.0086	1	nt
C/C(=N\Nc1cc(-c2ccccc2)nc(-c2ccccc2)n1)c1ccc(O)c(C)c1	-4	92*	0.06	4	-56
SMILES	Yeast life ext	WT yeast gro inh	KCC2 mod	RAM network inh	Yeast growth inh
Cc1sc2cc(-c3cccc([N+](=O)[O-])c3)c(-c3cccc([N+](=O)[O-])c3)c[n+]2c1C	5	9	-0.8	2	-17
CCN(c1ccccc1)S(=O)(=O)c1cnc[nH]1	-17	59*	-0.36	1	-30
O=C(N/N=C/c1cc(Br)ccc1O)C(c1ccncc1)N1CCOCC1 (configuration not stated)	35*	-13	0.55	-1	-6
Cc1cc(/C=C2/C(=O)N(C)C(=S)N2C)c(C)n1C1CC1	-5	-1	-0.046	4	-47
Clc1ccc(N=c2ssnc2Cl)nc1	nt	69*	0.7	-1	nt
COC(=O)C1=NN(C(=O)c2ccc(Cl)cc2)C(O)(c2ccccc2)C1 (configuration not stated)	-1	12	17*	0	-12
